Compound activity as filed in PubChem.
Only some compounds are listed: those with a hit (about 1.8% of all), similar ones and a draw of the others.
MBD2 DNA inh – blocks human MBD2 binding to methylated DNA | AID 686964 | inhibition, % at 4.4 µM | TR-FRET, MBD2 binding to methylated oligonucleotide | Q9UBB5 | 370,000 tested, 0.31% active; in the data active means inhibition above about 13%
Target sequence (Q9UBB5 whole entry, looked up): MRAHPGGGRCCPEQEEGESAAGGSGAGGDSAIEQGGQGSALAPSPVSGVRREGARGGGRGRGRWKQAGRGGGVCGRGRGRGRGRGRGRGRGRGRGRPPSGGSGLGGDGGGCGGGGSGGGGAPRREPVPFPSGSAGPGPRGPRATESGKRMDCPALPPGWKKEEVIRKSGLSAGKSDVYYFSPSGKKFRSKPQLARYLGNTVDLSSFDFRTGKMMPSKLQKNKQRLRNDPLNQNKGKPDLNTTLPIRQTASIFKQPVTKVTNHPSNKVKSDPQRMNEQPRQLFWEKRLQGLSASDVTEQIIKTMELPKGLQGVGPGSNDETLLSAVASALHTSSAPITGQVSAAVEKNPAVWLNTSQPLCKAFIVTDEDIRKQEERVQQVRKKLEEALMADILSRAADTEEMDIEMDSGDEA
CASP6 VEID inh – caspase-6 (human) enzyme inhibition. P55212. purified caspase-6, Z-VEID-R110 cleavage fluorescence. inhibition, % at 12.5 µM. 350,000 tested, 0.53% active. AID 686996;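 active means mean inhibition across replicates at least about 35%, with every replicate also reaching that limit, limit read from the data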;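 further: 0% = median of neutral control wells and 100% = no fluorescence left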
NSD2 HMT inh – blocks human histone methyltransferase NSD2 | NSD2 peptide methylation, AlphaScreen, 120 min | 310,000 tested, 0.54% active | inhibition, % at 12.5 µM; in the data active means inhibition above about 50%
UHRF1 binding – UHRF1 methyl-DNA binding inhibition; inhibition, % at 4.4 µM; AID 687016; Q96T88; 370,000 tested, 0.75% active; UHRF1 binding to methylated oligo, TR-FRET;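 further: UHRF1 SRA domain binding a hemimethylated CpG hairpin DNA probe; 0% = median of test compound wells and 100% = reference inhibitor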
LEDGF integ inh – blocks HIV-1 LEDGF/p75-dependent DNA integration; TR-FRET IN-LEDGF/p75 DNA integration, Eu/Cy5; inhibition, % at 3.7 µM; 370,000 tested, 0.64% active;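 active means inhibition above the screen-wide mean plus 3 SD, cut at about 13% in these data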;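 further: signal is the Cy5 over europium emission ratio at 671 and 618 nm; 0% = plate median of compound wells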
TDP2 inh – blocks human TDP2 phosphodiesterase activity. O95551. recombinant TDP2, T5PNP hydrolysis, p-nitrophenol absorbance 415 nm. inhibition, % at 12.8 µM. 370,000 tested, 0.34% active. AID 720702;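 active means inhibition above the mean of all tested compounds plus 3 SD, set per campaign, cut at about 25% in these data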;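 further: 0% = DMSO with enzyme and 100% = buffer with substrate but no TDP2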
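Test system: human TDP2 enzyme; Input: 120 nM TDP2 per well; Buffer or medium: Mg2+-containing Tris-HCl buffer, pH 7.5; Reagent: 5 mM T5PNP; Dosing: 12.8 µM single point, 1% DMSO; Incubation: reaction 2 h, 37 °C; Detection: p-Nitrophenol epi absorbance; Read-out: % inhibition relative to enzyme-containing and enzyme-free wells; Replicates: single well per compound.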
UHRF1 DNA bind – counter-screen for MBD2 inhibitors: human UHRF1 methylated DNA binding inhibitors | UHRF1 binding to methylated oligonucleotide, TR-FRET | AID 720530 | inhibition, % at 4.4 µM | 1,000 tested, 25% active | shares compounds with MBD2 DNA inh;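 further: UHRF1 SRA domain binding a labeled hemimethylated CpG hairpin DNA; 0% = vehicle only and 100% = reference inhibitor with vehicle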
MBD2 DBD conf – MBD2-DBD methyl-DNA binding inhibition, TR-FRET confirmation | 1,000 tested, 26% active | shares compounds with MBD2 DNA inh | TR-FRET MBD2-DBD binding to methylated oligonucleotide | inhibition, % at 4.4 µM | AID 720531; in the data active means inhibition above about 14%
CASP1 counter – blocks human caspase-1 in a selectivity counter-screen; shares compounds with CASP6 VEID inh; purified caspase-1, Z-YVAD-R110 cleavage fluorescence; activity change, negative = inhibition, % at 35 µM; 100 tested, under 10 active; AID 743289;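 active means compounds lowering fluorescence whose fitted half-maximal concentration is no more than twice their top tested dose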
TDP2 inh conf – confirmation of human TDP2 inhibitors. 1,100 tested, 22% active. shares compounds with TDP2 inh. inhibition, % at 12.8 µM. recombinant human TDP2, absorbance read-out; in the data active means inhibition above about 25%;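 further: 0% = vehicle with enzyme and 100% = no enzyme buffer only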
IN multimer act – HIV-1 integrase multimerization activation, counter-screen; shares compounds with LEDGF integ inh; TR-FRET HIV-1 integrase multimerization, biochemical; activation, % at 7.7 µM; 2,000 tested, 17% active; AID 1053131; in the data active means activation above about 8.9%
TRFRET interf – optically interferes with TR-FRET readout in LEDGF counter-screen; 2,000 tested, under 10 active; TR-FRET optical interference counterscreen, HIV-1 IN multimerization; shares compounds with LEDGF integ inh; inhibition, % at 7.7 µM;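 active means inhibition above the mean over all tested compounds plus 3 SD, which no compound reached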;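 further: 0% = integrase with antibodies and DMSO and 100% = antibodies without integrase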
IN-LEDGF confirm – LEDGF/p75-dependent HIV-1 integration inhibition, confirmation. AID 1053136. inhibition, % at 3.7 µM. shares compounds with LEDGF integ inh. 2,000 tested, 36% active. TR-FRET LEDGF/p75-dependent HIV-1 integration, biochemical; in the data active means inhibition above about 14%
Alpha artifact – interferes with AlphaScreen signal, flagging NSD2 false positives; 1,500 tested, 9.4% active; shares compounds with NSD2 HMT inh; AC35, µM (titrated, usually from 10 µM), inactives show at the highest dose activity change, negative = signal loss; AlphaScreen artifact counterscreen, preloaded methylated H4 peptide; call rule not given here
The depositor's hits bear a star; / = not tested or not shown. Unless noted, no stated cut-off is given here; in the data, active means inhibition above about 21%; inactive means the rest.

SMILES | MBD2 DNA inh | CASP6 VEID inh | NSD2 HMT inh | UHRF1 binding | LEDGF integ inh | TDP2 inh | CASP1 counter | others
COc1ccc(C(CNC(=O)c2ccco2)N2CCOCC2)cc1 (stereo not drawn) | -6 | -1 | -1 | -1 | 4 | 2 | /
Cc1ccccc1S(=O)(=O)N1CC(=O)N2[C@H](CO)[C@@H](c3ccc(C#CCN(C)C)cc3)[C@@H]2C1 | / | 1 | / | / | / | / | /
O=C(O)Cc1ccc(-n2cccc2)cc1 | 14* | 70* | 117* | 30* | 5 | 6 | -1 | UHRF1 DNA bind=57*;MBD2 DBD conf=28*;Alpha artifact=-4%
NS(=O)(=O)c1ccc(NC(=O)COC(=O)c2ccc([N+](=O)[O-])s2)cc1 | -8 | 92* | / | 2 | 7 | 28* | 4 | TDP2 inh conf=36*
Cc1nc2ccccc2c(=O)n1/N=C/c1ccc(O)c(O)c1O | 27* | 19 | / | 37* | 61* | -3 | / | UHRF1 DNA bind=3;MBD2 DBD conf=0;IN multimer act=18*;TRFRET interf=-93;IN-LEDGF confirm=80*
O=S(=O)(O)c1cc(O)c2cc(Nc3ccccc3)ccc2c1 | 26* | 80* | 105* | 33* | 16* | 14 | 13 | UHRF1 DNA bind=31*;MBD2 DBD conf=14*;IN multimer act=41*;TRFRET interf=-145;IN-LEDGF confirm=44*;Alpha artifact=6.4µM*
O=c1c(CO)cc(CO)cc(CO)c1O | -2 | 71* | 0 | -1 | -4 | -3 | 0
O=C(O)CCc1ccc(-c2ccc(Br)cc2)n1CC(=O)O | 2 | 47* | / | 5 | 9 | 5 | 10
OCC1(CCOc2ccccc2)CCN(Cc2ccncc2)CC1 | 3 | -1 | -1 | 1 | -2 | 8 | /
CCNS(=O)(=O)c1ccc(NC(=O)Nc2cc(C)ccc2OC)cc1 | -1 | 1 | 7 | -1 | -1 | -10 | /
CN1CC2([N+](=O)[O-])CC=C(Oc3ccccc3)C([N+](=O)[O-])(C1)C2 (stereo not drawn) | -2 | / | -1 | 0 | -2 | -10 | /
COCC(=O)Nc1ccc2c(c1)C(=O)N(C)[C@@H]1CC[C@H](CC(=O)Nc3ccccc3)O[C@H]1CO2 | / | 2 | / | / | / | / | /
O=C(Nc1sc2c(c1C(=O)O)CCCC2)C(=O)N1CCOCC1 | 2 | 14 | -3 | 1 | -1 | 4 | /
CCCCn1c(NS(=O)(=O)c2ccccc2)c(S(=O)(=O)c2ccc(C)cc2)c2nc3ccccc3nc21 | 21* | 98* | 102* | 17 | 23* | 89* | / | UHRF1 DNA bind=-4;MBD2 DBD conf=14*;TDP2 inh conf=95*;IN multimer act=2;TRFRET interf=-6;IN-LEDGF confirm=73*;Alpha artifact=-2%
CCOc1cccc(=O)c2c(C)n(-c3ccc(C(=O)O)cc3)c(C)c12 | 31* | 33 | 93* | 88* | 76* | 13 | / | UHRF1 DNA bind=10;MBD2 DBD conf=2;IN multimer act=3;TRFRET interf=-17;IN-LEDGF confirm=30*;Alpha artifact=-5%
O=C(C=Cc1ccco1)c1ccco1 | 20* | 56* | 0 | 58* | 73* | -8 | / | UHRF1 DNA bind=11;MBD2 DBD conf=1;IN multimer act=2;TRFRET interf=-8;IN-LEDGF confirm=7
O=C1/C(=C/c2ccco2)SC(=S)N1c1cccnc1 | 105* | 83* | / | 98* | 93* | 4 | / | UHRF1 DNA bind=69*;MBD2 DBD conf=32*;IN multimer act=16*;TRFRET interf=-80;IN-LEDGF confirm=66*
